Consider two compounds from ChEMBL document CHEMBL1123566, “Synthesis and cardiac electrophysiological activity of 2- and 3-[(substituted phenyl)alkyl]quinuclidines. Structure-activity relationships” (1987).

The species entered for assay [1] is Canis familiaris. Put plainly: In vitro electrophysiological evaluation in canine cardiac ventricular muscle reported as maximum % change for conduction time(CT) at 0.1-100 uM concentration range; Minimal (<10% decrease or increase inCT). It counts as functional, Canis lupus familiaris, Muscle tissue.
The species named for assay [2] is Canis familiaris. The experiment in a line: In vitro electrophysiological evaluation in canine cardiac ventricular muscle reported as % change for conduction time(CT) at 0.1-100 uM concentration range; Minimal (<10% decrease or increase inCT). In kind it is functional, Canis lupus familiaris, Muscle tissue. The gist of the method:
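Canine right ventricular/papillary muscle strips in oxygenated Tyrode's, extracellular extra-stimulus conduction-interval method. FRP and CT are read from conduction-interval curves before and during rising concentrations. Compound is a 10 mM aqueous stock diluted into Tyrode's. Each strip is used once as its own control. Readouts are percent change from control at 10 μM, plus the maximum change with its concentration.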

For assay [3], the species on record is Canis familiaris. Put plainly: In vitro electrophysiological activity in canine cardiac occurred is 100 uM. It counts as functional, Canis lupus familiaris, Heart.
The species entered for assay [4] is Canis familiaris. The experiment in a line: In vitro electrophysiological evaluation in canine cardiac Purkinje fibres reported as % change for action potential duration at a concentration of 10 uM. In kind it is functional, Canis lupus familiaris, Purkinje fiber. The gist of the method:
(§1)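 Canine cardiac Purkinje fibres, intracellular microelectrode recording, paced at a basic cycle length of 1 s. APD95 and Vmax read simultaneously. Compound: 10 mM stock in deionized water, diluted into Tyrode's solution, tested over the stated concentration range. Each fibre used once as its own control. Result is % change from control, given at 10 µM or as the maximum with its concentration. M = <10% decrease or an increase in Vmax.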

The species named for assay [5] is Canis familiaris. Put plainly: In vitro electrophysiological evaluation in canine cardiac occurred is 100 uM. In kind it is functional. To be noted: Canis lupus familiaris; Heart.
The species named for assay [6] is Canis familiaris. The experiment in a line: In vitro electrophysiological evaluation in canine cardiac Purkinje fibres reported as percent change Vmax at 10 uM at concentration range of 1-100 uM; Minimal (<10% decrease or increase in Vmax). The conditions noted are these: Canis lupus familiaris, Purkinje fiber. It counts as functional, organism-based. The gist of the method:
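Canine cardiac Purkinje fibers, intracellular recording, paced at a basic cycle length of 1 s. APD95 and Vmax are recorded together across cumulative concentrations. Compound is a 10 mM aqueous stock diluted into Tyrode's solution. Each fiber is used once as its own control. Readouts are percent change from control at 10 μM, and the maximum change with the concentration where it occurred.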

For assay [7], the species on record is Canis familiaris. The experiment in a line: In vitro electrophysiological activity in canine cardiac occurred is 1 uM. It counts as functional, Canis lupus familiaris, Heart.
The species entered for assay [8] is Canis familiaris. Put plainly: In vitro electrophysiological evaluation in canine cardiac Purkinje fibres reported as % change for action potential duration at 10 uM at 1-100 uM concentration range. It counts as functional, Canis lupus familiaris, Purkinje fiber. The gist of the method: as §1
The species entered for assay [9] is Canis familiaris. Put plainly: In vitro electrophysiological evaluation in canine cardiac ventricular muscle reported as % change for the functional refractory period (FRP) at 10 uM at concentration range of 0.1-100 uM. Set-up: species or system Canis lupus familiaris, Muscle tissue. The method, boiled down: (§2)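 Canine right ventricle and papillary muscle strips in oxygenated Tyrode's solution, fitted with stimulating and recording electrodes. The extra-stimulus conduction-interval method was adapted for in vitro use. FRP and CT were read from a conduction-interval curve before and after various compound concentrations, and expressed as percent change from control. Compounds were taken from 10 mM deionized-water stock into Tyrode's. Each strip was used once as its own control.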

For assay [10], the species on record is Canis familiaris. The experiment in a line: In vitro electrophysiological evaluation in canine cardiac ventricular muscle reported as maximum % change for functional refractory period (FRP) at 0.1-100 uM concentration range; concentration at which it occurred is 1 uM. Set-up: species or system Canis lupus familiaris, Muscle tissue. The gist of the method:
as §2

Assay [11] is filed under the species Canis familiaris. The experiment in a line: In vitro electrophysiological evaluation in canine cardiac ventricular muscle reported as maximum % change for conduction time(CT) at 0.1-100 uM concentration range; Minimal (<10% decrease or increase in CT). In kind it is functional, Canis lupus familiaris, Muscle tissue. The method, boiled down:
as §2

The species named for assay [12] is Canis familiaris. Put plainly: In vitro electrophysiological evaluation in canine cardiac ventricular muscle reported as maximum % change for conduction time(CT) at 0.1-100 uM concentration range; concentration at which it occurred is 100 uM. It counts as functional, Canis lupus familiaris, Muscle tissue. The gist of the method:
as §2

The species entered for assay [13] is Canis familiaris. Put plainly: In vitro electrophysiological evaluation in canine cardiac ventricular muscle reported as maximum % change for functional refractory period (FRP) at 0.1-100 uM concentration range; concentration at which it occurred is 10 uM. More on the design: species or system Canis lupus familiaris, Muscle tissue. The gist of the method: as §2

Assay [14] is filed under the species Canis familiaris. The experiment in a line: (§3) In vitro electrophysiological evaluation in canine cardiac occurred is 100 uM. It counts as functional. The conditions noted are these: Canis lupus familiaris; Heart.
Assay [15] is filed under the species Canis familiaris. The experiment in a line: In vitro electrophysiological evaluation in canine cardiac Purkinje fibres reported as percent change Vmax at 10 uM at concentration range of 1-100 uM; Minimal (<10% decrease or increase in V max). It counts as functional. To be noted: Canis lupus familiaris, Purkinje fiber. The method, boiled down: as §1

The species named for assay [16] is Canis familiaris. The description is as §3. To be noted: Canis lupus familiaris; Heart. In kind it is functional. This is another data set of the same source.
Assay [17] is filed under the species Canis familiaris. The experiment in a line: In vitro electrophysiological evaluation in canine cardiac ventricular muscle reported as % change for conduction time(CT) at 10 uM at 0.1-100 uM concentration range; Minimal (<10% decrease or increase in CT). It counts as functional, Canis lupus familiaris, Muscle tissue.
The species entered for assay [18] is Canis familiaris. The experiment in a line: In vitro electrophysiological evaluation in canine cardiac Purkinje fibres reported as percent change Vmax at 10 uM at concentration range of 0.1-100 uM; Minimal (<10% decrease or increase in V max). It counts as functional, organism-based. The conditions noted are these: Canis lupus familiaris, Purkinje fiber. The gist of the method:
as §1

The species entered for assay [19] is Canis familiaris. The experiment in a line: (§4) In vitro electrophysiological activity in canine cardiac occurred is 100 uM. In kind it is functional, Canis lupus familiaris, Heart.
For assay [20], the species on record is Canis familiaris. The assay is described as §4. It counts as functional, Canis lupus familiaris, Heart. This is another data set of the same source.
The species named for assay [21] is Canis familiaris. Put plainly: In vitro electrophysiological evaluation in canine cardiac ventricular muscle reported as maximum % change for functional refractory period (FRP) at 0.1-100 uM concentration range; concentration at which it occurred is 100 uM. More on the design: species or system Canis lupus familiaris, Muscle tissue. The gist of the method:
as §2

“And” between values parts separate entries of the source, which are not always exact repeats. Equal values may be shown once.

For the compound `CCN(CC)CCNC(=O)c1ccc(N)cc1.Cl` [PROCAINAMIDE HYDROCHLORIDE], the CT in the assay filed under Canis familiaris [1] and in the assay listed under Canis familiaris [2] was below 10% throughout. For the same compound, the APD95 in the assay listed under Canis familiaris [3] was -8% and 3%; in the assay listed under Canis familiaris [4], -4%; in the assay filed under Canis familiaris [7] it was -7%; in the assay filed under Canis familiaris [8], -1% and 0%. Further, the Vmax in the assay filed under Canis familiaris [5] was -14% and -10% (2×); in the assay listed under Canis familiaris [6], below 10%.
For `Cl.O=C(CCC1C(=O)C2CCN1CC2)c1ccc(Cl)c([N+](=O)[O-])c1` (stereo not drawn), the FRP in the assay listed under Canis familiaris [9] is 21% and 14% and 26%; in the assay listed under Canis familiaris [10], 14%; in the assay filed under Canis familiaris [13], 21%; in the assay listed under Canis familiaris [21], 44%. The CT in the assay listed under Canis familiaris [11] is below 10%; in the assay filed under Canis familiaris [12] it was 14% and 21%; in the assay filed under Canis familiaris [17] it was below 10%. The APD95 is 4% and 3% in the assay listed under Canis familiaris [4]; 1% in the assay filed under Canis familiaris [8]; 4% and -11% in the assay listed under Canis familiaris [19]; 11% in the assay filed under Canis familiaris [20]. The Vmax in the assay listed under Canis familiaris [14] is -37% and -42%; in the assay filed under Canis familiaris [15], below 10%; in the assay listed under Canis familiaris [16] it was -13%; in the assay listed under Canis familiaris [18], below 10%.
